# Measured values from different studies.
# Compare with care: the assays were run in different laboratories.
# PLA2G6: 85/88 kDa calcium-independent phospholipase A2 (PLA2G6, Homo sapiens, UniProt O60733)
# HDAC7: Histone deacetylase 7 (HDAC7, Homo sapiens, UniProt Q8WUI4)
# CSNK1A1: Casein kinase I isoform alpha (CSNK1A1, Homo sapiens, UniProt P48729)
# SLC22A12: Solute carrier family 22 member 12 (SLC22A12, Homo sapiens, UniProt Q96S37)
# HDAC10: Polyamine deacetylase HDAC10 (HDAC10, Homo sapiens, UniProt Q969S8)
SMILES,target,effect on,action,method,notes,IC50
O=C(CCCCc1ccc(CO)cc1)C(F)(F)F,PLA2G6,enzyme activity,inhibitor,,,1.1 µM
COc1ccc(N(Cc2csc(-c3ccc(Br)cc3)n2)C(=O)CCCCCC(=O)NO)cc1,HDAC7,enzyme activity,inhibitor,,,> 10 µM
Cc1ncc(-c2cc3cc(-c4c(C)ccc(O)c4C)cnc3[nH]2)cn1,"Membrane-associated tyrosine- and threonine-specific cdc2-inhibitory kinase (PKMYT1, Homo sapiens, UniProt Q99640)",cell-free assay,,TR-FRET,,0.019 µM
O=C(NO)c1ccc(Cn2cnc3c(Nc4ccc(Cl)cc4)ncnc32)cc1,HDAC7,enzyme activity,inhibitor,,,0.048 µM
Fc1ccc(-c2nn3cccc(F)c3c2-c2ccncc2)cc1,CSNK1A1,enzyme activity,inhibitor,ADP detection,,5.5 µM
CCCS(=O)(=O)NC(=O)c1cc2ccccc2n1Cc1ccc(C2CC2)c2ccccc12,SLC22A12,transporter uptake,inhibitor,radiometric,,5.56 µM
COc1ccc2c(-c3ccncc3)c(-c3ccc(F)cc3)nn2c1,CSNK1A1,enzyme activity,inhibitor,ADP detection,,2.4 µM
NC(=O)c1nnn(Cc2cc(Cl)c(C(=O)c3ccc(Cl)cc3)c(Cl)c2)c1N,"Cannabinoid receptor 2 (CNR2, Homo sapiens, UniProt P34972)",cAMP,antagonist,,,3.78 µM
O=C1CCC(c2ccc(OCC(=O)OCCCCc3cn(CCCCCCN4CCc5c(c6ccccc6n5Cc5ccc(C(=O)NO)cc5)C4)nn3)cc2)C(=O)N1 (centres unmarked),HDAC10,enzyme activity,inhibitor,fluorescence,,0.015 µM
O=C(O)CCc1nccc2c3ccccc3n(Cc3ccc(Br)c4ccccc34)c12,SLC22A12,transporter uptake,inhibitor,radiometric,,13.8 µM
c1ccc(-c2n[nH]cc2-c2ccncn2)nc1,CSNK1A1,enzyme activity,inhibitor,ADP detection,,> 30 µM
O=C(O)CCCCCCCC(=O)C(F)(F)F,PLA2G6,enzyme activity,inhibitor,,,352 µM
COc1ccc(N(Cc2csc(-c3ccccc3)n2)C(=O)CCCCCC(=O)NO)cc1,HDAC7,enzyme activity,inhibitor,,,> 10 µM
O=C(CCCCc1ccc(CO)cc1)C(F)(F)C(F)(F)F,PLA2G6,enzyme activity,inhibitor,,,0.63 µM
Cn1cc(-c2ccnc3ccccc23)c(-c2ccccn2)n1,CSNK1A1,enzyme activity,inhibitor,ADP detection,,1.5 µM
O=C(c1ccc(OCCN2CCCCC2)cc1)c1c(-c2ccc(O)cc2)sc2cc(O)ccc12,"Angiotensin-converting enzyme (Mus musculus, UniProt P09470)",enzyme activity,inhibitor,,,88.6 µM
Fc1ccc(-c2nn3cc(C(F)(F)F)ccc3c2-c2ccncc2)cc1,CSNK1A1,enzyme activity,inhibitor,ADP detection,,> 15 µM
O=C(NS(=O)(=O)c1ccccc1)c1cc2ccccc2n1Cc1ccc(Br)c2ccccc12,SLC22A12,transporter uptake,inhibitor,radiometric,,12 µM
N#Cc1ccn2nc(-c3ccc(F)cc3)c(-c3ccncc3)c2c1,CSNK1A1,enzyme activity,inhibitor,ADP detection,,0.73 µM
O=C(NS(=O)(=O)C1CC1)c1cc2ccccc2n1Cc1ccc(C2CC2)c2ccccc12,SLC22A12,transporter uptake,inhibitor,radiometric,,5.8 µM
Oc1ccn2nc(-c3ccc(F)cc3)c(-c3ccncc3)c2c1,CSNK1A1,enzyme activity,inhibitor,ADP detection,,0.84 µM
c1ccc(-c2n[nH]cc2-c2ccncc2)nc1,CSNK1A1,enzyme activity,inhibitor,ADP detection,,2.9 µM
CCc1oc2cc(F)ccc2c1C(=O)c1cc(Br)c(O)c(Br)c1,SLC22A12,transporter uptake,inhibitor,radiometric,oocytes,0.018 µM
c1ccc(-c2occc2-c2ccnc3ccccc23)nc1,CSNK1A1,enzyme activity,inhibitor,ADP detection,,> 30 µM
CN(CCCCCCNC(=O)CNc1cccc2c1C(=O)N(C1CCC(=O)NC1=O)C2=O)Cc1cn(Cc2ccc(C(=O)NO)cc2)c2ccccc12 (centres unmarked),HDAC10,enzyme activity,inhibitor,fluorescence,,0.007 µM
Fc1ccc(-c2nc3cc(C4CC4)ccn3c2-c2ccncc2)cc1,CSNK1A1,enzyme activity,inhibitor,ADP detection,,0.91 µM
c1ccc(-c2[nH]ccc2-c2ccnc3ccccc23)nc1,CSNK1A1,enzyme activity,inhibitor,ADP detection,,> 30 µM
O=C(COc1ccc(C2CCC(=O)NC2=O)cc1)NCCCCCCN1CCc2c(c3ccccc3n2Cc2ccc(C(=O)NO)cc2)C1 (centres unmarked),HDAC10,enzyme activity,inhibitor,fluorescence,,0.023 µM
CC(C)C1=CC2=CC(=O)[C@H]3C(C)(C)CCC[C@]3(C)C2=C(O)C1=O (racemic),"Farnesyl pyrophosphate synthase (FDPS, Homo sapiens, UniProt P14324)",enzyme activity,inhibitor,,,0.12 µM
